Experiments:
[1] = molecular target: AP2-associated protein kinase 1 (Homo sapiens) (UniProt Q2M2I8); assay: Inhibition of human wild-type AAK1 (G25 to L333 residues) expressed in Escherichia coli BL21 assessed as residual activity at 1000 nM after 30 mins by Kinomescan method relative to control
Outline: (§1)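 Single-point screen at a fixed 1 µM, run within a 456-kinase DiscoveRx KINOMEscan panel. Each kinase's read-out is Percent Control, i.e. signal relative to a control without compound. Hits were scored by a Percent Control < 35 cut-off, and an S(35) selectivity score was calculated across the non-mutant kinases.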

[2] = system: Tyrosine-protein kinase ABL1 (Homo sapiens), P00519 [Q252H]; assay: Inhibition of human non-phosphorylated ABL1 Q252H mutant (S229 to K512 residues) expressed in HEK293 cells assessed as residual activity at 1000 nM after 30 mins by Kinomescan method relative to control; type: cell-based
Outline: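 KINOMEscan binding panel of 456 kinases, with the test compound at a single concentration of 1 µM. Read-out is Percent Control.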

[3] = molecular target: Activin receptor type-2A (Homo sapiens) (UniProt P27037); assay: Inhibition of wild-type human ACVR2A (V171 to T499 residues) expressed in Escherichia coli BL21 assessed as residual activity at 1000 nM after 30 mins by Kinomescan method relative to control; outline: as §1
Activin receptor type-2A (Homo sapiens), sequence (P27037 whole entry, the tested form may be a part): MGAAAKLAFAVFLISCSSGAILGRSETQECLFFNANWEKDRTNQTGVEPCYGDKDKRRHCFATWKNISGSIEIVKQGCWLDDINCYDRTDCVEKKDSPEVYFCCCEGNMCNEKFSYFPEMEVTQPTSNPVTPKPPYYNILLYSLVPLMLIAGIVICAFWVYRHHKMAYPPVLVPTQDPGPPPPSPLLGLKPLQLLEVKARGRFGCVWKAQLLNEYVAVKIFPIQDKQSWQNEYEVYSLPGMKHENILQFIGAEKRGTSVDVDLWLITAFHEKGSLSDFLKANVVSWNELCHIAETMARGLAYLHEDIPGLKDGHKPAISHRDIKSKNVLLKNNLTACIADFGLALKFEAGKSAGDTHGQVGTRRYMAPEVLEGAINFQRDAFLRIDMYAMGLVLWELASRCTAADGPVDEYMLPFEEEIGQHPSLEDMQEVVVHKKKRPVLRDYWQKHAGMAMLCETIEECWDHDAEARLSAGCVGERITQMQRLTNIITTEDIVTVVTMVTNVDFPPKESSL

[4] = system: ALK tyrosine kinase receptor (Homo sapiens), Q9UM73 [C1156Y]; assay: Inhibition of wild-type human partial length ALK C1156Y mutant (I1088 to E1409 residues) expressed in HEK293 cells assessed as residual activity at 1000 nM after 30 mins by Kinomescan method relative to control; type: cell-based
[5] = molecular target: Aurora kinase A (Homo sapiens) (UniProt O14965); assay: Inhibition of wild-type human partial length AURKA (E122 to K401 residues) expressed in HEK293 cells assessed as residual activity at 1000 nM after 30 mins by Kinomescan method relative to control; type: cell-based
[6] = molecular target: Dual specificity protein kinase CLK1 (Homo sapiens) (UniProt P49759); assay: Inhibition of wild-type human full length CLK1 (M1 to I484 residues) expressed in Escherichia coli BL21 assessed as residual activity at 1000 nM after 30 mins by Kinomescan method relative to control; outline: as §1
Dual specificity protein kinase CLK1 (Homo sapiens), sequence (P49759 whole entry, looked up, the tested form may be a part, canonical isoform): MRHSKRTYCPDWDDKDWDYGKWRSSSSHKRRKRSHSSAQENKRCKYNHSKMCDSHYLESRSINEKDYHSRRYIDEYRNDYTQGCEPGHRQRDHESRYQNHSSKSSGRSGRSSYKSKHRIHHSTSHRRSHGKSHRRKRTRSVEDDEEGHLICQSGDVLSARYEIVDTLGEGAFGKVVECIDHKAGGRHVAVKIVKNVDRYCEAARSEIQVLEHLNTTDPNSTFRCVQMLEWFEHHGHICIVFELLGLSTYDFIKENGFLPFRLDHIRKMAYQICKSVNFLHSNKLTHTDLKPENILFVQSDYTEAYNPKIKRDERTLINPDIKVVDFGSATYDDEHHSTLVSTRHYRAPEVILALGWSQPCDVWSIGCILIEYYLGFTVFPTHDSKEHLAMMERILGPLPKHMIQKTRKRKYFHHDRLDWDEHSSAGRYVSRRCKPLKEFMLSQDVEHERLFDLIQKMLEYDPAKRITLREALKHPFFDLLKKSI

[7] = molecular target: Casein kinase I isoform gamma-2 (Homo sapiens) (UniProt P78368); assay: Inhibition of wild-type human full length CSNK1G2 (M1 to K415 residues) expressed in Escherichia coli BL21 assessed as residual activity at 1000 nM after 30 mins by Kinomescan method relative to control; outline: as §1
Casein kinase I isoform gamma-2 (Homo sapiens), sequence (P78368 whole entry, looked up, the tested form may be a part, canonical isoform): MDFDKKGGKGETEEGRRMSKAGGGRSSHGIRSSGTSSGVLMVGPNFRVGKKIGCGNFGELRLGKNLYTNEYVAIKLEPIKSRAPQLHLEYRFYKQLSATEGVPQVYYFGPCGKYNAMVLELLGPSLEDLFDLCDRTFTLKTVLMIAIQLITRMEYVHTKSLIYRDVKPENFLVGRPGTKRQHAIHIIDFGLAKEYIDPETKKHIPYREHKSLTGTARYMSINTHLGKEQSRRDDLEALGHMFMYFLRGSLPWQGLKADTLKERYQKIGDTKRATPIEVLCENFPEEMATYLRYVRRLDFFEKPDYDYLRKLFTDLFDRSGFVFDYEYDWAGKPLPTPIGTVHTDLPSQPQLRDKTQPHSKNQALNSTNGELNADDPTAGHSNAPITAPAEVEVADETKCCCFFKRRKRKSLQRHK

[8] = molecular target: Casein kinase II subunit alpha (Homo sapiens) (UniProt P68400); assay: Inhibition of wild-type human full length CSNK2A1 (M1 to Q391 residues) expressed in HEK293 cells assessed as residual activity at 1000 nM after 30 mins by Kinomescan method relative to control; type: cell-based; outline: as §1
[9] = molecular target: Serine/threonine-protein kinase DCLK1 (Homo sapiens) (UniProt O15075); assay: Inhibition of wild-type human partial length DCAMKL1 (L270 to A662 residues) expressed in HEK293 cells assessed as residual activity at 1000 nM after 30 mins by Kinomescan method relative to control; type: cell-based
[10] = molecular target: Mitogen-activated protein kinase 15 (Homo sapiens) (UniProt Q8TD08); assay: Inhibition of wild-type human partial length ERK8 (M1 to P437 residues) expressed in Escherichia coli BL21 assessed as residual activity at 1000 nM after 30 mins by Kinomescan method relative to control
Mitogen-activated protein kinase 15 (Homo sapiens), sequence (Q8TD08 whole entry, the tested form may be a part): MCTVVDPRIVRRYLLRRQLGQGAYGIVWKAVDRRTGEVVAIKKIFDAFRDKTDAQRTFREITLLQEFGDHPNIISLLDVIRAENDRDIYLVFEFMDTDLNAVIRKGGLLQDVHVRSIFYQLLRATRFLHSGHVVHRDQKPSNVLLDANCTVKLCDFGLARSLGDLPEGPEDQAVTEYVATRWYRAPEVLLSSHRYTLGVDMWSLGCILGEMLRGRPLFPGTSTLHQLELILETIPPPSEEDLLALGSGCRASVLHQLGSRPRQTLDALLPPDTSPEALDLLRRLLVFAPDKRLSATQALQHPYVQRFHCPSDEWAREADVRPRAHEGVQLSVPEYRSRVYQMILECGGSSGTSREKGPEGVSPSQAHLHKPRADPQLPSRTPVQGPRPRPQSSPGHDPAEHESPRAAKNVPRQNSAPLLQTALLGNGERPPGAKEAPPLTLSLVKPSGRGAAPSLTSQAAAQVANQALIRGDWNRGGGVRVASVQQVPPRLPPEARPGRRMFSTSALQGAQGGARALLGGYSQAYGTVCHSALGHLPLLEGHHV

[11] = molecular target: Tyrosine-protein kinase Fes/Fps (Homo sapiens) (UniProt P07332); assay: Inhibition of wild-type human partial length FES (I527 to R822 residues) expressed in Escherichia coli BL21 assessed as residual activity at 1000 nM after 30 mins by Kinomescan method relative to control
[12] = molecular target: Receptor-type tyrosine-protein kinase FLT3 (Homo sapiens) (UniProt P36888); assay: Inhibition of wild-type human partial length autoinhibited FLT3 (H564 to Y969 residues) expressed in HEK293 cells assessed as residual activity at 1000 nM after 30 mins by Kinomescan method relative to control; type: cell-based
Receptor-type tyrosine-protein kinase FLT3 (Homo sapiens), sequence (P36888 whole entry, the tested form may be a part): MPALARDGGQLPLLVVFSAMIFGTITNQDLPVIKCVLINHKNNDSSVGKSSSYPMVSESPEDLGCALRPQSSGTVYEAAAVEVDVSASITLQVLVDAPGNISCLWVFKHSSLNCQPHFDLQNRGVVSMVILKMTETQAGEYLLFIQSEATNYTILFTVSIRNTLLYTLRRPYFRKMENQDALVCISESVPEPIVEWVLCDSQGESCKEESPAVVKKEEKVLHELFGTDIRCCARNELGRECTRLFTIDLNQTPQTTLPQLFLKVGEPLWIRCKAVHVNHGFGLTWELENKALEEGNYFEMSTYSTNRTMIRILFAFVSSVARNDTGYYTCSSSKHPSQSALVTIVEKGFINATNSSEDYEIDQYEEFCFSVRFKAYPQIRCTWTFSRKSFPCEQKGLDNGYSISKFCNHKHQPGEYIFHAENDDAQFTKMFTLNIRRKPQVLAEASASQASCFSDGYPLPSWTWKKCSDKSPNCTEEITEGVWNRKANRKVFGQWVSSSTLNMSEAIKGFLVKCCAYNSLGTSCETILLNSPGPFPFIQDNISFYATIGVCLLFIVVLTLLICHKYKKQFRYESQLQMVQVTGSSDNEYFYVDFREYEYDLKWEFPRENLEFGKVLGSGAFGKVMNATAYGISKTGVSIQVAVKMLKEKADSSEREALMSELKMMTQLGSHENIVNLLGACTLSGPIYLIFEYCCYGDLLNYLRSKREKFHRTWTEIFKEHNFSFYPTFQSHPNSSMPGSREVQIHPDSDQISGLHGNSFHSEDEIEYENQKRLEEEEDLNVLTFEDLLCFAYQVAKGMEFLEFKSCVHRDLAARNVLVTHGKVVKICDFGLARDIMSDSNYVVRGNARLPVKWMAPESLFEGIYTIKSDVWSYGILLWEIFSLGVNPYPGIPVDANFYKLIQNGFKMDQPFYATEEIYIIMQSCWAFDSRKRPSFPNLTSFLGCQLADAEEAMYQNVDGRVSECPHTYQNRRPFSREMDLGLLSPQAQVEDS

[13] = molecular target: Cyclin-G-associated kinase (Homo sapiens) (UniProt O14976); assay: Inhibition of wild-type human partial length GAK (G13 to Y338 residues) expressed in Escherichia coli BL21 assessed as residual activity at 1000 nM after 30 mins by Kinomescan method relative to control
[14] = molecular target: Homeodomain-interacting protein kinase 2 (Homo sapiens) (UniProt Q9H2X6); assay: Inhibition of wild-type human partial length HIPK2 (M153 to S564 residues) expressed in HEK293 cells assessed as residual activity at 1000 nM after 30 mins by Kinomescan method relative to control; type: cell-based
[15] = molecular target: LIM domain kinase 1 (Homo sapiens) (UniProt P53667); assay: Inhibition of wild-type human full length LIMK1 (M1 to D647 residues) expressed in Escherichia coli BL21 assessed as residual activity at 1000 nM after 30 mins by Kinomescan method relative to control
Outline: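 Single-concentration screen at 1 µM across a 456-kinase KINOMEscan panel. The read-out is Percent Control for each kinase.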

[16] = molecular target: Mitogen-activated protein kinase kinase kinase 9 (Homo sapiens) (UniProt P80192); assay: Inhibition of wild-type human partial length MLK1 (V88 to W426 residues) expressed in Escherichia coli BL21 assessed as residual activity at 1000 nM after 30 mins by Kinomescan method relative to control
[17] = molecular target: Serine/threonine-protein kinase 3 (Homo sapiens) (UniProt Q13188); assay: Inhibition of wild-type human partial length MST2 (D17 to E318 residues) expressed in Escherichia coli BL21 assessed as residual activity at 1000 nM after 30 mins by Kinomescan method relative to control
[18] = molecular target: Phosphatidylinositol 3-kinase C2 domain-containing subunit gamma (Homo sapiens) (UniProt O75747); assay: Inhibition of wild-type human partial length PIK3C2G (M1 to I1446 residues) expressed in HEK293 cells assessed as residual activity at 1000 nM after 30 mins by Kinomescan method relative to control; type: cell-based
[19] = molecular target: Serine/threonine-protein kinase N2 (Homo sapiens) (UniProt Q16513); assay: Inhibition of wild-type human partial length PKN2 (E634 to C984 residues) expressed in Escherichia coli BL21 assessed as residual activity at 1000 nM after 30 mins by Kinomescan method relative to control
[20] = molecular target: Dual serine/threonine and tyrosine protein kinase (Homo sapiens) (UniProt Q6XUX3); assay: Inhibition of wild-type human full length RIPK5 (M1 to T929 residues) expressed in HEK293 cells assessed as residual activity at 1000 nM after 30 mins by Kinomescan method relative to control; type: cell-based
[21] = molecular target: Ribosomal protein S6 kinase alpha-5 (Homo sapiens) (UniProt O75582); assay: Inhibition of wild-type human partial length N-terminal RPS6KA5 kinase domain 1 expressed in Escherichia coli BL21 assessed as residual activity at 1000 nM after 30 mins by Kinomescan method relative to control
Ribosomal protein S6 kinase alpha-5 (Homo sapiens), sequence (O75582 whole entry, looked up, the tested form may be a part): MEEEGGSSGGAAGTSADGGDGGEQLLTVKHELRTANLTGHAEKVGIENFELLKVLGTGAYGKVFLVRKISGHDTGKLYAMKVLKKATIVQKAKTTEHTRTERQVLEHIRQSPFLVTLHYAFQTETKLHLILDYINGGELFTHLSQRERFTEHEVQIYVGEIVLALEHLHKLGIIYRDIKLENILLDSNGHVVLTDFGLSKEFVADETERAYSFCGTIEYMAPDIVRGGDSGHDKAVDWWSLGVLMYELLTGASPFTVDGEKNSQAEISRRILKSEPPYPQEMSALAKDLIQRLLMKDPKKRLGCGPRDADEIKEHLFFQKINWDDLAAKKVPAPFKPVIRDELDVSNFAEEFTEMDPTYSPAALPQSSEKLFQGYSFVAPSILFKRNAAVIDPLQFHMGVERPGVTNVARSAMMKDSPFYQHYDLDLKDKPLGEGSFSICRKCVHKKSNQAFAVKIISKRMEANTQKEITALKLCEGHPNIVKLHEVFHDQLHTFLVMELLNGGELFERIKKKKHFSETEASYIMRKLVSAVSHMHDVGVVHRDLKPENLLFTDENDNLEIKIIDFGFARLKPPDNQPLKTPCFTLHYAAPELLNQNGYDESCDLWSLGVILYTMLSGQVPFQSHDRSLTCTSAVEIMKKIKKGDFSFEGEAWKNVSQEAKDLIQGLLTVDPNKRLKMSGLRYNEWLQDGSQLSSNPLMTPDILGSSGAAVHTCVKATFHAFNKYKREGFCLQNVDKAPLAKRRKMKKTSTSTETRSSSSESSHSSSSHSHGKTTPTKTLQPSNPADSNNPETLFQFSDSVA

AP2-associated protein kinase 1 (Homo sapiens), sequence (Q2M2I8 whole entry, looked up, the tested form may be a part): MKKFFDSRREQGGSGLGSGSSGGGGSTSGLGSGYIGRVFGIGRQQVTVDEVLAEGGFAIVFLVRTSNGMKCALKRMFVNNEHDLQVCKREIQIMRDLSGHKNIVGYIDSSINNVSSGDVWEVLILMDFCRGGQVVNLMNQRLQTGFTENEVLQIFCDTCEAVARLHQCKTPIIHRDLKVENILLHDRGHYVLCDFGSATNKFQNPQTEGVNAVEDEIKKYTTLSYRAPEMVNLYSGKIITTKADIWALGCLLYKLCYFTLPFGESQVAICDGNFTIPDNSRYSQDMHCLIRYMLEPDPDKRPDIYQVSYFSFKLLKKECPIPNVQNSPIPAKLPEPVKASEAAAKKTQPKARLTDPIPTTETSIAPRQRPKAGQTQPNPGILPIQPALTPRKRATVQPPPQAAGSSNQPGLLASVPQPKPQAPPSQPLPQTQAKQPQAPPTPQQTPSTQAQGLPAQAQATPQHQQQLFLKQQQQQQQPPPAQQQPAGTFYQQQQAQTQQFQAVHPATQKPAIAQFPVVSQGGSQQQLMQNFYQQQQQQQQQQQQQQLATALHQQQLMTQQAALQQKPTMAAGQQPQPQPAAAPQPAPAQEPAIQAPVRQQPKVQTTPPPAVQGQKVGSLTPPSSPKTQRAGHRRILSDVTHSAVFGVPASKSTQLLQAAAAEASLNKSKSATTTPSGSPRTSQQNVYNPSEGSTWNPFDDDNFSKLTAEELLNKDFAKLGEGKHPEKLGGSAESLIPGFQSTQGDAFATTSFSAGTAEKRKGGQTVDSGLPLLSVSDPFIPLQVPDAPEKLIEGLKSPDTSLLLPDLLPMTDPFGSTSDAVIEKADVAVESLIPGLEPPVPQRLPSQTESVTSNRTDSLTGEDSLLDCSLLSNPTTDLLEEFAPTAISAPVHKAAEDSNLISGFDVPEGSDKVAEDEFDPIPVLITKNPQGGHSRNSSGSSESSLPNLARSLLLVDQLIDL

SMILES: COc1cc(OC)c(Cl)c(N2Cc3cnc(Nc4ccc(F)cc4)nc3N(C3CCN(C(=O)/C=C/CN(C)C)CC3)C2=O)c1Cl
- Activity [1]: 100%
- Activity [2]: 33%
- Activity [3]: 99%
- Activity [4]: 68%
- Activity [5]: 100%
- Activity [6]: 100%
- Activity [7]: 100%
- Activity [8]: 100%
- Activity [9]: 95%
- Activity [10]: 100%
- Activity [11]: 40%
- Activity [12]: 100%
- Activity [13]: 96%
- Activity [14]: 100%
- Activity [15]: 100%
- Activity [16]: 97%
- Activity [17]: 64%
- Activity [18]: 95%
- Activity [19]: 91%
- Activity [20]: 100%
- Activity [21]: 99%

Source: ChEMBL document CHEMBL4043093, “2-Oxo-3, 4-dihydropyrimido[4, 5-d]pyrimidinyl derivatives as new irreversible pan fibroblast growth factor receptor (FGFR) inhibitors” (Eur J Med Chem, 2017)
